Measured values from ChEMBL document CHEMBL1149043, “Antiplatelet constituents of formosan Rubia akane” (1994).

Assays:
[1] = system: Platelet; assay: Inhibition of thrombin-induced platelet aggregation in rabbit platelet assessed as aggregation at 300 uM treated 3 mins before thrombin challenge by turbidimetric method; format: functional, Oryctolagus cuniculus
How it was run: (§1)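 Washed rabbit platelets (EDTA PRP, 4.5×10^8/ml, Tyrode's with 0.35% BSA) were preincubated 3 min at 37° with agent at 300 μM or 0.5% DMSO control. Percent aggregation was read turbidimetrically and reported as mean±SEM (n) with significance versus control.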

[2] = system: Platelet; assay: Inhibition of arachidonic acid-induced platelet aggregation in rabbit platelet assessed as aggregation at 300 uM treated 3 mins before arachidonic acid challenge by turbidimetric method; format: functional, Oryctolagus cuniculus; set-up: scale not given: the % may be the effect or the level left; how it was run: as §1
[3] = system: Platelet; assay: Inhibition of collagen-induced platelet aggregation in rabbit platelet assessed as aggregation at 300 uM treated 3 mins before collagen challenge by turbidimetric method; format: functional, Oryctolagus cuniculus; how it was run: as §1
[4] = system: Platelet; assay: Inhibition of platelet activating factor-induced platelet aggregation in rabbit platelet assessed as aggregation at 300 uM treated 3 mins before platelet activating factor challenge by turbidimetric method; format: functional, Oryctolagus cuniculus; how it was run: as §1
[5] = system: Platelet; assay: Inhibition of thrombin-induced platelet aggregation in rabbit platelet assessed as aggregation at 50 uM treated 3 mins before thrombin challenge by turbidimetric method; format: functional, Oryctolagus cuniculus; set-up: scale not given: the % may be the effect or the level left
How it was run: (§2)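 Rabbit platelets, washed from EDTA PRP and suspended at 4.5×10^8/ml in Tyrode's/0.35% BSA, were preincubated 3 min at 37° with agent at 50 μM, with 0.5% DMSO as control. Turbidimetric percent aggregation is given as mean±SEM (n).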

[6] = system: Platelet; assay: Inhibition of arachidonic acid-induced platelet aggregation in rabbit platelet assessed as aggregation at 50 uM treated 3 mins before arachidonic acid challenge by turbidimetric method; format: functional, Oryctolagus cuniculus; set-up: scale not given: the % may be the effect or the level left; how it was run: as §2
[7] = system: Platelet; assay: Inhibition of collagen-induced platelet aggregation in rabbit platelet assessed as aggregation at 50 uM treated 3 mins before collagen challenge by turbidimetric method; format: functional, Oryctolagus cuniculus; set-up: scale not given: the % may be the effect or the level left; how it was run: as §2
[8] = system: Platelet; assay: Inhibition of platelet activating factor-induced platelet aggregation in rabbit platelet assessed as aggregation at 50 uM treated 3 mins before platelet activating factor challenge by turbidimetric method; format: functional, Oryctolagus cuniculus; set-up: scale not given: the % may be the effect or the level left; how it was run: as §2
[9] = system: Platelet; assay: Antiplatelet activity against rabbit platelet assessed as inhibition of collagen-induced platelet aggregation treated 3 mins before collagen challenge by turbidimetric method; format: functional, cell-based; settings: Oryctolagus cuniculus
[10] = system: Platelet; assay: Antiplatelet activity against rabbit platelet assessed as inhibition of arachidonic acid-induced platelet aggregation treated 3 mins before arachidonic acid challenge by turbidimetric method; format: functional, cell-based; settings: Oryctolagus cuniculus

**Q.** What does the source list for `CC(=O)O[C@H]1[C@H](O)[C@@H](CO)O[C@@H](Oc2cc3c(c(O)c2C)C(=O)c2ccc(O)cc2C3=O)[C@@H]1O[C@@H]1O[C@H](C)[C@@H](O)[C@H](O)[C@@H]1O`?
**A.** Percent platelet aggregation [1]: 82.4%; Activity [2]: 90.6%; Platelet aggregation [3]: 82.4%; Platelet aggregation [4]: 81.5%

**Q.** What does the source list for `CC(=O)Oc1ccccc1C(=O)O` [ASPIRIN]?
**A.** Activity [5]: 91.9%; Activity [6]: 0%; Activity [7]: 85.4%; Activity [8]: 90.5%

**Q.** What does the source list for `Cc1c(O[C@@H]2O[C@H](CO)[C@@H](O)[C@H](O)[C@H]2O[C@@H]2O[C@H](C)[C@@H](O)[C@H](O)[C@@H]2O)cc2c(c1O)C(=O)c1ccc(O)cc1C2=O`?
**A.** Percent platelet aggregation [1]: 87%; Activity [2]: 83.4%; Platelet aggregation [3]: 84%; Platelet aggregation [4]: 89.4%

**Q.** For `O=C1c2ccccc2C(=O)c2c(O)cc(O[C@@H]3O[C@H](CO)[C@@H](O)[C@H](O)[C@H]3O)cc21`, which Activity [9] is on record?
**A.** Dose-dependent effect

**Q.** And the Percent platelet aggregation [1]?
**A.** 85.2%

**Q.** What about the Activity [2] of the same compound?
**A.** 71.9%

**Q.** And the Platelet aggregation [3]?
**A.** 0%

**Q.** What about the Platelet aggregation [4] of the same compound?
**A.** 65.5%

**Q.** Which Percent platelet aggregation [1] does the source give for `COC(=O)c1c2c(c3ccccc3c1O)OC(C)(C)C=C2` [MOLLUGIN] here?
**A.** 90.9%

**Q.** What about the Activity [2] of the same compound?
**A.** 0%

**Q.** What about the Platelet aggregation [3] of the same compound?
**A.** 34.1%

**Q.** What about the Platelet aggregation [4] of the same compound?
**A.** 62.5%

**Q.** What about the Activity [10] of the same compound?
**A.** Dose-dependent effect

**Q.** `Cc1ccc2c(c1O)C(=O)c1ccccc1C2=O` was tested. Which Percent platelet aggregation [1] did it give?
**A.** 88.7%

**Q.** And the Activity [2]?
**A.** 81.6%

**Q.** And the Platelet aggregation [3]?
**A.** 85.7%

**Q.** What about the Platelet aggregation [4] of the same compound?
**A.** 82.3%

**Q.** What does the source list for `O=C1c2ccccc2C(=O)c2c(O)cc(O)cc21` [XANTHOPURPURIN]?
**A.** Percent platelet aggregation [1]: 86.9%; Activity [2]: 85%; Platelet aggregation [3]: 3.8%; Platelet aggregation [4]: 82.6%

**Q.** `COC(=O)c1c(CC=C(C)C)c(O[C@@H]2O[C@H](CO)[C@@H](O)[C@H](O)[C@H]2O)c2ccccc2c1O[C@@H]1O[C@H](CO)[C@@H](O)[C@H](O)[C@H]1O` was tested. Which Percent platelet aggregation [1] did it give?
**A.** 91.3%

**Q.** What about the Activity [2] of the same compound?
**A.** 86.9%

**Q.** What about the Platelet aggregation [3] of the same compound?
**A.** 81.2%

**Q.** And the Platelet aggregation [4]?
**A.** 90.3%

**Q.** `Cc1c(O)cc2c(c1O)C(=O)c1ccc(O)cc1C2=O` was tested. Which Activity [9] did it give?
**A.** Dose-dependent effect

**Q.** And the Percent platelet aggregation [1]?
**A.** 85.5%

**Q.** And the Activity [2]?
**A.** 83%

**Q.** What about the Platelet aggregation [3] of the same compound?
**A.** 8.2%

**Q.** What about the Platelet aggregation [4] of the same compound?
**A.** 77.8%

**Q.** `O=C1c2ccccc2C(=O)c2c1cc(O[C@@H]1O[C@H](CO[C@@H]3OC[C@@H](O)[C@H](O)[C@H]3O)[C@@H](O)[C@H](O)[C@H]1O)c(CO)c2O` [LUCIDIN PRIMEVOROSIDE] was tested. Which Percent platelet aggregation [1] did it give?
**A.** 92.2%

**Q.** And the Activity [2]?
**A.** 88.5%

**Q.** And the Platelet aggregation [3]?
**A.** 83.5%

**Q.** What about the Platelet aggregation [4] of the same compound?
**A.** 89.1%
